PAFAH1B2 inh – blocks human PAF acetylhydrolase 1b catalytic subunit 2; P68402; recombinant PAFAH1B2, FP-rhodamine activity probe, fluorescence polarization; inhibition, % at 3.39 µM; 340,000 tested, 1.2% active; AID 492953;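 active = inhibition above the mean of all tested compounds plus 3 SD, cut at about 24% in these data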
UCH37 inh – inhibitors of human deubiquitinating enzyme UCH37; purified proteasome/UCH37, Ub-AMC cleavage fluorescence; inhibition, % (no concentration beside the values); 330,000 tested, 0.33% active;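 active = mean inhibition over replicate wells above about 20%, limit read from the data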
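system = Proteasome-associated human UCH37 deubiquitinase | amount = 0.15 nM proteasome as dispensed | medium = pH 7.4 Tris-HCl (50 mM) with ovalbumin, ATP-MgCl2, DTT | incubation = 30 min preincubation with enzyme, 25 min cleavage at room temperature | detection = AMC fluorescence 355/460 nm | read-out basis = percent inhibition | controls = no-proteasome and no-compound wells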
pPAFAH inh – inhibitors of human plasma PAF acetylhydrolase (pPAFAH); recombinant pPAFAH, FP-rhodamine probe fluorescence polarization; inhibition, % at 3.39 µM; 330,000 tested, 1.5% active; AID 463082;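 active = inhibition above the mean inhibition across the screen plus 3 SD, cut at about 25% in these data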;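 also: inhibitors block binding of the rhodamine activity-based probe so polarization drops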
Target sequence (Q13093 whole entry, looked up): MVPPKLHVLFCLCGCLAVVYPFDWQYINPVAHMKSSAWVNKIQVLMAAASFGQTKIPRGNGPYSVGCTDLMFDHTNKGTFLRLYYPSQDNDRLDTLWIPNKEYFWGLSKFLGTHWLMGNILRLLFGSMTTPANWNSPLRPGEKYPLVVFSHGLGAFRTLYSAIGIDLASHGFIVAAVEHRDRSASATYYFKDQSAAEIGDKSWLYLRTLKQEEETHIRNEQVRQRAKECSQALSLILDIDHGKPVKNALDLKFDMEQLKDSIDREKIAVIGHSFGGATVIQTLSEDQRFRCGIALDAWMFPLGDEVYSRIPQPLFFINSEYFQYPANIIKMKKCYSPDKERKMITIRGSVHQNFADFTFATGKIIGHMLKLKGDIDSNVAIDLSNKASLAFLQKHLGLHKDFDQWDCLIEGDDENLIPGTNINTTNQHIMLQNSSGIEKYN
NR3A LBD binder – modulates the human NR3A ligand-binding domain; 340,000 tested, 2.5% active; NR3A LBD differential scanning fluorimetry, Tm shift; 0% = protein alone, 100% = glycine-bound protein; Tm shift relative to glycine control, % at 25 µM;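 active = melting temperature shift of at least 10% of the positive control shift, at one fixed dose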
PAFAH2 FP inh – PAFAH2 (human) inhibition | Q99487 | recombinant PAFAH2, FP-rhodamine activity probe, fluorescence polarization | inhibition, % at 3.39 µM | 340,000 tested, 0.99% active;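 active = inhibition above the mean over all tested compounds plus 3 SD, cut at about 30% in these data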;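 also: inhibitors block probe labeling of enzyme so polarization drops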
PAFAH1B3 inh – inhibitors of human PAFAH1B3; 340,000 tested, 0.28% active; inhibition, % at 3.39 µM; recombinant PAFAH1B3, FP-rhodamine probe, fluorescence polarization; AID 492972; Q15102;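 active = inhibition above the screen-wide average of all tested compounds plus 3 SD, cut at about 25% in these data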
Target sequence (Q15102 whole entry, looked up): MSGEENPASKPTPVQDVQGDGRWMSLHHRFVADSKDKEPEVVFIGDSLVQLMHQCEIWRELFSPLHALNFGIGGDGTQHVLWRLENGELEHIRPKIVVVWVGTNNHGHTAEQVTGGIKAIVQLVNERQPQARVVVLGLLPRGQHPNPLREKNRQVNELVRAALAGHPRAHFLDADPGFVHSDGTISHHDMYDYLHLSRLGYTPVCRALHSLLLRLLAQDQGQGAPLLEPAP
Of the large screens only hits and unclear results are named; the others gave an inactive call. Hits are enriched below; roughly 4.8% of the tested compounds scored in any of these assays.

Cn1c(=O)c2c(nc(N/N=C/c3c(O)n(C4CCCCC4)c(=S)[nH]c3=O)n2C)n(C)c1=O	PAFAH1B2 inh 29
COC(=O)C1C2c3ccccc3OC1(C)N=c1sc(=Cc3cn(C)nc3C)c(=O)n12 (stereo not given)	none (no result: PAFAH1B2 inh, pPAFAH inh, NR3A LBD binder, PAFAH2 FP inh, PAFAH1B3 inh)
O=C1NC(=O)C(=Cc2ccco2)C(=O)N1	none (no result: pPAFAH inh)
COc1ccc(OC)c(N2C(=O)/C(=C/c3ccco3)C(=O)NC2=S)c1	UCH37 inh 52, pPAFAH inh 87 (no result: PAFAH1B2 inh, PAFAH2 FP inh, PAFAH1B3 inh)
O=c1[nH]c(O)c(C=NC2CCCCC2)c(=O)[nH]1	none
O=C1CC(=O)N(Cc2ccccc2)C(=S)N1	PAFAH1B2 inh 31
CCCCC/C=C\C/C=C\C/C=C\C/C=C\CCCC(=O)Nc1ccc(O)cc1	pPAFAH inh 36 (no result: PAFAH1B2 inh, UCH37 inh, NR3A LBD binder, PAFAH2 FP inh, PAFAH1B3 inh)
O=[N+]([O-])c1ccc(O)c([N+](=O)[O-])c1	NR3A LBD binder 18
O=C1NC(=S)N(c2ccc(F)cc2)C(=O)/C1=C\c1ccoc1	PAFAH2 FP inh 50 (no result: pPAFAH inh)
C[C@]12CCC(=O)C(O)=C1CC[C@@H]1[C@@H]2CC[C@]2(C)C(=O)CC[C@@H]12	NR3A LBD binder 12
C/C(=N\NC(=O)c1ccccc1O)c1c(O)n(Cc2ccccc2)c(=O)[nH]c1=O	PAFAH1B2 inh 28, pPAFAH inh 25 (no result: UCH37 inh)
O=C(O)C1(c2ccc(Cl)cc2)CCC1	PAFAH1B2 inh 46
Cc1ccccc1-n1c(O)c(/C=N/Nc2nc3c(c(=O)n(C)c(=O)n3C)n2C)c(=O)[nH]c1=S	none
C/C(=N\NC(=O)c1ccncc1)c1c(O)n(Cc2ccccc2)c(=O)[nH]c1=O	none
NC(=NN=Cc1ccc(-c2ccc(O)c(C(=O)O)c2)o1)N[N+](=O)[O-]	UCH37 inh 22 (no result: PAFAH1B2 inh, pPAFAH inh, NR3A LBD binder, PAFAH2 FP inh, PAFAH1B3 inh)
NC(N)=N/N=C/c1ccc(N(c2ccccc2)c2ccccc2)cc1	NR3A LBD binder 22 (no result: UCH37 inh)
CCCCc1nc2ccccc2c(=O)n1-c1ccccc1[N+](=O)[O-]	UCH37 inh 24
O=c1c2ccccc2[se]n1-c1ccccc1	NR3A LBD binder 32
COc1cccc(-c2sc3ccccc3c2-c2ccc(OCCN3CCOCC3)cc2)c1	NR3A LBD binder 15 (no result: UCH37 inh)
O=C(c1cc2c(s1)CCCCCC2)N1CCC2(CC1)OCCO2	pPAFAH inh 33
CN1C(=O)C(c2ccc([N+](=O)[O-])cc2[N+](=O)[O-])C(=O)N(C)C1=O	NR3A LBD binder 10
CCOC(=O)C(O)(c1ccc(N(C)C(=O)c2ccc(Cl)c(Cl)c2)cc1)C(F)(F)F (stereo not given)	none
C/C(=N\NC(=O)c1ccccc1O)c1c(O)n(C2CCCCC2)c(=O)[nH]c1=O	pPAFAH inh 26, NR3A LBD binder 13
COc1ccc(N2C(=O)/C(=C/c3cc(C)n(-c4ccc(C)cn4)c3C)C(=O)NC2=S)c(OC)c1	none
COc1ccc(N2CC(C(=O)Nc3nnc(Cc4ccccc4)s3)CC2=O)cc1 (stereo not given)	none
CCN1C[C@]2(COC(=O)c3ccccc3N)CC[C@H](OC)C34[C@@H]5C[C@H]6[C@H](OC)[C@@H]5[C@](O)(C[C@@H]6OC)[C@@](O)([C@H]13)[C@@H](OC)[C@@H]42	NR3A LBD binder 10
O=C(NN=C1CN2CCC1CC2)c1cc2ccccc2cc1O	none (no result: PAFAH1B2 inh, pPAFAH inh, NR3A LBD binder, PAFAH2 FP inh, PAFAH1B3 inh)
CCOc1cc(C2C(C#N)=C(N)Oc3c2c(=O)oc2ccccc32)ccc1OC(=O)c1cccs1 (stereo not given)	NR3A LBD binder 20
COc1ccc2c(c1OC)C(=O)OC2c1c(O)n(Cc2ccc(F)cc2)c(=O)[nH]c1=O (stereo not given)	NR3A LBD binder 12
CN1CCN(c2ccc([N+](=O)[O-])c(N/N=C3\CN4CCC3CC4)c2)CC1	none (no result: UCH37 inh)
C1=C(CCNCc2ccccc2)CCCC1	NR3A LBD binder 11
CNC(=O)Oc1cccc(-c2cn3cc(Cl)ccc3n2)c1	none
O=[N+]([O-])c1ccc(N2CCCC2)cc1NN=C1CN2CCC1CC2	UCH37 inh 22 (no result: PAFAH1B2 inh, pPAFAH inh, NR3A LBD binder, PAFAH2 FP inh, PAFAH1B3 inh)
C[C@]12C=CC(=O)C=C1CC[C@@H]1[C@@H]2CC[C@]2(C)C(=O)CC[C@@H]12	none (no result: UCH37 inh, pPAFAH inh)
Cn1c(O)c(C=NC2CCCCC2)c(=O)[nH]c1=S	UCH37 inh 22
Cn1cc(C(=O)OCC(=O)Nc2ccccc2Cl)c2ccccc21	none (no result: pPAFAH inh)
CCOC(=O)C(=NNc1ccccc1)N1CC1	none (no result: PAFAH1B2 inh, pPAFAH inh, NR3A LBD binder, PAFAH2 FP inh, PAFAH1B3 inh)
Cc1oc(-c2ccccc2)nc1CN1C(=O)CN=C(c2ccccc2)c2ccccc21	none (no result: UCH37 inh)
N#CC(C#N)=NNc1ccc(S(N)(=O)=O)cc1	pPAFAH inh 30, PAFAH1B3 inh 32
BrCC(Br)C1CCC(Br)C(Br)C1 (stereo not given)	PAFAH1B2 inh 51
CN1CCN(c2ccc(S(=O)(=O)C(F)(F)F)cc2[N+](=O)[O-])CC1	NR3A LBD binder 15
O=c1c2ccccc2nc(-c2ccccc2)n1-n1cccc1	UCH37 inh 24, NR3A LBD binder 11
COc1ccccc1CC1C(=NO)C2CCN1CC2 (stereo not given)	none (no result: PAFAH1B2 inh, pPAFAH inh, NR3A LBD binder, PAFAH2 FP inh, PAFAH1B3 inh)
Cc1ccc(CN2C(=O)CN=C(c3ccccc3)c3ccccc32)cc1	PAFAH1B2 inh 28
O=[N+]([O-])c1ccc(Cl)c([N+](=O)[O-])c1	none
O=C1NC(=S)N(c2ccc(F)cc2)C(=O)/C1=C/c1ccco1	pPAFAH inh 83 (no result: PAFAH1B2 inh, UCH37 inh, NR3A LBD binder, PAFAH2 FP inh, PAFAH1B3 inh)
C/C(=N\NC(=O)c1ccccc1Cl)c1c(O)n(C2CCCCC2)c(=O)[nH]c1=O	none
O=C(c1cc(C(=O)NCc2ccc(Cl)cc2)c(=O)n(Cc2ccc(Cl)cc2)c1)c1cc(F)ccc1O	NR3A LBD binder 18
CCOC(=O)C(O)(c1ccc(NC(=O)c2ccc(Cl)c(Cl)c2)cc1)C(F)(F)F (stereo not given)	NR3A LBD binder 11
Cc1ccc(O)c(C(=O)c2cc(C(=O)NCCC(C)C)c(=O)n(CCC(C)C)c2)c1	none
CNC(=O)Oc1ccc(-c2cn3cc(C)ccc3n2)cc1	NR3A LBD binder 24
O=c1[nH]c(=O)n(CCc2ccc(F)cc2)c(O)c1C=NCCCn1ccnc1	UCH37 inh 26
Cn1cc(C(=O)OCC(=O)Nc2ccccc2)c2ccccc21	pPAFAH inh 29, PAFAH2 FP inh 85
CC(=O)C1(c2ccccc2)CCNCC1	none
O=C(N/N=C/c1c(O)n(Cc2ccc(F)cc2)c(=O)[nH]c1=O)c1ccccc1	PAFAH1B2 inh 35
CNC(=O)ON=Cc1nn(C(=O)C(C)(C)C)cc1Br	none (no result: PAFAH1B2 inh, pPAFAH inh, NR3A LBD binder, PAFAH2 FP inh, PAFAH1B3 inh)
CC(=O)OC1CCC2(C=NO)C(=CCC3C4CCC(=O)C4(C)CCC32)C1 (stereo not given)	none (no result: PAFAH1B2 inh, pPAFAH inh, NR3A LBD binder, PAFAH2 FP inh, PAFAH1B3 inh)
Cc1cccc(OP(=O)(NCc2ccccc2)Oc2cccc(C)c2)c1	NR3A LBD binder 17
CCc1nc2ccccc2c(=O)n1-c1ccccc1[N+](=O)[O-]	none
Cc1cccc(OP(N)(=O)Oc2cccc(C)c2)c1	none
CC12CC[C@H]3[C@@H](CCC4(O)C[C@H](O)CCC34C=NNC(=O)c3ccccc3O)C1(O)CCC2C1=CC(=O)OC1 (stereo not given in full)	none (no result: PAFAH1B2 inh, pPAFAH inh, NR3A LBD binder, PAFAH2 FP inh, PAFAH1B3 inh)

Source: PubChem BioAssay
